According to ChEMBL document CHEMBL1641369, “The synthesis and biological evaluation of 2-(3-methyl or 3-phenylisoxazol-5-yl)-3-aryl-8-thiabicyclo[3.2.1]octanes” (Bioorg Med Chem Lett, 2011):

How the values were obtained:
[1] = biological target: Sodium-dependent dopamine transporter (Homo sapiens, UniProt Q01959); assay: Displacement of [3H]WIN35428 from human DAT transfected cell membrane
[2] = biological target: Sodium-dependent serotonin transporter (Homo sapiens, UniProt P31645); assay: Displacement of [3H]citalopram from human SERT expressed in HEK293 cell membrane; type: cell membranes
In short: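 Human SERT was labelled with [3H]citalopram at a fixed concentration and competed against a range of test-drug concentrations. Nonspecific binding was measured with fluoxetine at 10 μM. IC50 reported as mean ± SEM of at least three independent experiments, each run in triplicate. Some entries are screening data from replicate triplicate experiments.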

Sequence of Sodium-dependent serotonin transporter (P31645 whole entry): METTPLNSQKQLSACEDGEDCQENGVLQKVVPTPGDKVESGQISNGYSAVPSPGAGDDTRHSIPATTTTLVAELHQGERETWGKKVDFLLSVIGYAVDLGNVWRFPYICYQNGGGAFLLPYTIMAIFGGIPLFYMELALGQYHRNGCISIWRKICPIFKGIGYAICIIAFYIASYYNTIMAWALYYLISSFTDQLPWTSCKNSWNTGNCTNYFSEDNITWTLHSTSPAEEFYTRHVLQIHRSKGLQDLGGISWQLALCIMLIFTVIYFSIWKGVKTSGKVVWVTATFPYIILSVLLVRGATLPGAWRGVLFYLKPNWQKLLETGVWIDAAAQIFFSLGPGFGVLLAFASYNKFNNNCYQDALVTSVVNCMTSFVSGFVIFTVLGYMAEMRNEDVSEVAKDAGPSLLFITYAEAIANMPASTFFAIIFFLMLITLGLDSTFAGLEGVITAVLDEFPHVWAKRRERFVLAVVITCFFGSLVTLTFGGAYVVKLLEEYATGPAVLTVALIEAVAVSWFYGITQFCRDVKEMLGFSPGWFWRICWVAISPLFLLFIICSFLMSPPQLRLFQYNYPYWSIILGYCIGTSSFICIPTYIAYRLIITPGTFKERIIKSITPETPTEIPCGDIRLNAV
Sequence of Sodium-dependent dopamine transporter (Q01959 whole entry): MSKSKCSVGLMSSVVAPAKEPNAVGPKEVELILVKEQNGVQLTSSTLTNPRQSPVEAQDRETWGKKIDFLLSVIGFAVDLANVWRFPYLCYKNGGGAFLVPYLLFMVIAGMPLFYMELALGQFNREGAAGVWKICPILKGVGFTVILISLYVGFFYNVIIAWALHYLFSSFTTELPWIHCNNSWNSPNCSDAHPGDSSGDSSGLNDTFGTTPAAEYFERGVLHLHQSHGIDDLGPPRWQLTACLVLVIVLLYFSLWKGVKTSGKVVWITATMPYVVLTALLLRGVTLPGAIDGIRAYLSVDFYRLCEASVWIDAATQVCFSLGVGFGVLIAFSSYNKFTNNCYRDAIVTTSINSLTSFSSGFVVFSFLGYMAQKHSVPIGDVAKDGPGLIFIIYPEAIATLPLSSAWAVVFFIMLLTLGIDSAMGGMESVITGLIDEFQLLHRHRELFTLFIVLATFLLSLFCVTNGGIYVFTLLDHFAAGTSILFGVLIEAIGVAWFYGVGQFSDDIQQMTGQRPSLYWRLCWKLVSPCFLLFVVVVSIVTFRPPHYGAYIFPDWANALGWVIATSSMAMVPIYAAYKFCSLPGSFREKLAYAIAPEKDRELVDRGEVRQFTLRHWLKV

## Cc1cc(C2=C(c3ccccc3)CC3CCC2S3)on1 (stereo unspecified)
[1]
  IC50: > 2000 nM
[2]
  IC50: > 10 µM

## Cc1cc(C2=C(c3ccc(F)cc3)CC3CCC2S3)on1 (stereo unspecified)
[1]
  IC50: > 1000 nM
[2]
  IC50: > 10 µM

## Cc1cc(C2=C(c3ccc(Cl)cc3)CC3CCC2S3)on1 (stereo unspecified)
[1]
  IC50: 155 nM
[2]
  IC50: > 10 µM

## Cc1cc(C2=C(c3ccc(Br)cc3)CC3CCC2S3)on1 (stereo unspecified)
[1]
  IC50: 139 nM
[2]
  IC50: > 10 µM

## Cc1cc(C2=C(c3ccc(Cl)c(Cl)c3)CC3CCC2S3)on1 (stereo unspecified)
[1]
  IC50: 69.2 nM
[2]
  IC50: > 10 µM

## c1ccc(C2=C(c3cc(-c4ccccc4)no3)C3CCC(C2)S3)cc1 (stereo unspecified)
[1]
  IC50: > 5000 nM
[2]
  IC50: > 10 µM

## Fc1ccc(C2=C(c3cc(-c4ccccc4)no3)C3CCC(C2)S3)cc1 (stereo unspecified)
[1]
  IC50: > 2000 nM
[2]
  IC50: > 10 µM

## Clc1ccc(C2=C(c3cc(-c4ccccc4)no3)C3CCC(C2)S3)cc1 (stereo unspecified)
[1]
  IC50: 66.5 nM
[2]
  IC50: > 10 µM

## Brc1ccc(C2=C(c3cc(-c4ccccc4)no3)C3CCC(C2)S3)cc1 (stereo unspecified)
[1]
  IC50: 126 nM
[2]
  IC50: > 10 µM

## Clc1ccc(C2=C(c3cc(-c4ccccc4)no3)C3CCC(C2)S3)cc1Cl (stereo unspecified)
[1]
  IC50: 332 nM
[2]
  IC50: > 10 µM

## Cc1cc([C@@H]2C3CCC(C[C@H]2c2ccccc2)S3)on1 (stereo partly specified)
[1]
  IC50: 65 nM
[2]
  IC50: > 10 µM

## Cc1cc([C@@H]2C3CCC(C[C@H]2c2ccc(F)cc2)S3)on1 (stereo partly specified)
[1]
  IC50: 22 nM
[2]
  IC50: > 10 µM

## Cc1cc([C@@H]2C3CCC(C[C@H]2c2ccc(Cl)cc2)S3)on1 (stereo partly specified)
[1]
  IC50: 32.7 nM
[2]
  IC50: > 7 µM

## Cc1cc([C@@H]2C3CCC(C[C@H]2c2ccc(Br)cc2)S3)on1 (stereo partly specified)
[1]
  IC50: 46.6 nM
[2]
  IC50: > 4 µM

## Cc1cc([C@@H]2C3CCC(C[C@H]2c2ccc(Cl)c(Cl)c2)S3)on1 (stereo partly specified)
[1]
  IC50: 101 nM
[2]
  IC50: > 2 µM

## c1ccc(-c2cc(C3C4CCC(C[C@H]3c3ccccc3)S4)on2)cc1 (stereo partly specified)
[1]
  IC50: > 1000 nM
[2]
  IC50: > 10 µM

## Fc1ccc([C@@H]2CC3CCC(S3)C2c2cc(-c3ccccc3)no2)cc1 (stereo partly specified)
[1]
  IC50: 456 nM
[2]
  IC50: > 10 µM

## Clc1ccc([C@@H]2CC3CCC(S3)C2c2cc(-c3ccccc3)no2)cc1 (stereo partly specified)
[1]
  IC50: 130 nM
[2]
  IC50: > 10 µM

## Brc1ccc([C@@H]2CC3CCC(S3)C2c2cc(-c3ccccc3)no2)cc1 (stereo partly specified)
[1]
  IC50: 238 nM
[2]
  IC50: > 10 µM

## Clc1ccc([C@@H]2CC3CCC(S3)C2c2cc(-c3ccccc3)no2)cc1Cl (stereo partly specified)
[1]
  IC50: 497 nM
[2]
  IC50: > 10 µM

## Cc1cc([C@@H]2C3CCC(C[C@@H]2c2ccccc2)S3)on1 (stereo partly specified)
[1]
  IC50: 12 nM
[2]
  IC50: > 10 µM

## Cc1cc([C@@H]2C3CCC(C[C@@H]2c2ccc(F)cc2)S3)on1 (stereo partly specified)
[1]
  IC50: 7 nM
[2]
  IC50: > 1 µM

## Cc1cc([C@@H]2C3CCC(C[C@@H]2c2ccc(Cl)cc2)S3)on1 (stereo partly specified)
[1]
  IC50: 7.2 nM
[2]
  IC50: > 1 µM

## Cc1cc([C@@H]2C3CCC(C[C@@H]2c2ccc(Br)cc2)S3)on1 (stereo partly specified)
[1]
  IC50: 14 nM
[2]
  IC50: 0.755 µM

## Cc1cc([C@@H]2C3CCC(C[C@@H]2c2ccc(Cl)c(Cl)c2)S3)on1 (stereo partly specified)
[1]
  IC50: 43.5 nM
[2]
  IC50: 0.766 µM

## c1ccc(-c2cc(C3C4CCC(C[C@@H]3c3ccccc3)S4)on2)cc1 (stereo partly specified)
[1]
  IC50: 157 nM
[2]
  IC50: > 10 µM

## Fc1ccc([C@H]2CC3CCC(S3)C2c2cc(-c3ccccc3)no2)cc1 (stereo partly specified)
[1]
  IC50: 49 nM
[2]
  IC50: > 10 µM

## Clc1ccc([C@H]2CC3CCC(S3)C2c2cc(-c3ccccc3)no2)cc1Cl (stereo partly specified)
[1]
  IC50: 269 nM
[2]
  IC50: > 10 µM
